Results from article PMC3080100 (Chemical biology & drug design, 2011).
Values belong to the substance of their own block, whether it stands above or below them. * marks the point of attachment. FITC = O=C1OC2(c3ccc(O)cc3Oc3cc(O)ccc32)c2ccc(NC(=S)*)cc21

Key:
Type in all cases: cell-based, mouse
[1] = system: EpH4 cells; assay: Apoptosis scored as caspase-3 positive cells; conditions: mean ± SEM; for percentage of cells containing caspase-3 (apoptosis): 2 mM peptide; for percent apoptosis (caspase-3 positive cells): 200 μM peptide, 16 hours at 37°C
Summary of the method: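 EpH4 monolayers were exposed for 16 h to test compound over a dose range and fixed in 2% PFA (15 min RT). Then 0.5% Triton X-100 for 5 min and 2% BSA for 1 h. Primary: rabbit anti-cleaved caspase-3 (1:100), ± rat anti-ZO-1 (1:50), 1 h. Secondary: Cy3/FITC (1:150), 45 min. Percent positive cells scored; mean ± SEM, n=3-6 wells; unpaired t-test versus untreated.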

[2] = system: claudin-3; assay: Claudin-3 localization by immunofluorescence; conditions: EpH4 cells, 16 hours, co-stained with ZO-1
Summary of the method: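 EpH4 monolayers were exposed to peptide for 16 h, then fixed in 2% paraformaldehyde for 15 min at room temperature. Permeabilised with 0.5% Triton X-100 and blocked 1 h in 2% BSA. Stained 1 h with rabbit anti-claudin-3 (1:200) and rat anti-ZO-1 (1:50), then 45 min with fluorophore-conjugated donkey secondaries (1:150). Nuclei counterstained with DAPI; confocal z-stacks imaged.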

[3] = system: claudin-4; assay: Claudin-4 localization by immunofluorescence; conditions: EpH4 cells; for claudin-4 localization: 16 hours; for claudin-4 localization, time course: 400 μM, 16 hours at 4°C
[4] = system: EpH4 cells; assay: TUNEL staining
Summary of the method: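 EpH4 cells on chamber slides were exposed to 350 μM test compound or control peptide for 8, 16 or 24 h. Fixed in 2% PFA and permeabilised in 1% sodium citrate with 0.1% Triton X-100. TUNEL staining used a TMR-red in situ cell death kit per manufacturer. Mean ± SEM, n=3-6.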

[5] = system: caspase-8; assay: Active caspase-8, live-cell fluorescent indicator; conditions: EpH4 cells, 16 hours of peptide, indicator added during the last hour
Summary of the method: (§1)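 EpH4 cells were grown 4-5 days on 8-well chamber slides to form tight junctions, then exposed to test compound or control peptide for 8, 16 or 24 h (DMSO <0.5% final). For the last 1 h, growth medium held 1X FLICA probe (sulforhodamine-DEVD-fmk for caspase-3/7; carboxyfluorescein-LETD-fmk for caspase-8). Optional 1 μM Hoechst 33342, 5 min 37°C; HBSS wash; 2% PFA, 15 min RT. Mean ± SEM, n=3-6.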

[6] = system: caspase-3; assay: Active caspase-3; conditions: EpH4 cells
Summary of the method: as §1

[7] = system: 3T3L1 cells; assay: Live-cell binding/localization of FITC-labeled peptide at 4°C, 3T3L1; conditions: 3T3L1 fibroblast cells, 400 μM, 1 hour at 4°C, live imaging
Summary of the method: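 3T3L1 fibroblasts grown in DMEM/F12 with 10% bovine calf serum and plated on glass chamber slides. Given 400 μM FITC-linked D-form test peptide for 1 h at 4°C. Then either 1 h with live caspase-3/7 FLICA indicator at 4°C (time 0), or 30 min, 2 h or 4 h at 37°C before 1 h with indicator. Washed in cold PBS and imaged live without fixation.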

[8] = system: 3T3L1 cells; assay: Active caspase-3 and -7, live-cell fluorescent indicator, 3T3L1 fibroblasts; conditions: 3T3L1 fibroblast cells, 400 μM, 1 hour at 4°C then up to 4 hours at 37°C
Summary of the method: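 Live imaging of EpH4 or 3T3L1 cells (3T3L1 in DMEM/F12 with 10% bovine calf serum, split 1:8 every 2-3 days). Cells received 400 μM FITC-labelled test compound for 1 h at 4°C. Active caspase-3/7 indicator was then applied for 1 h at 4°C (time 0), or after 30 min, 2 h or 4 h at 37°C. PBS wash, then fluorescence imaging.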

[9] = system: caspase-8; assay: Active caspase-8 by antibody, time course after warming from 4°C to 37°C; conditions: EpH4 cells, 400 μM, 16 hours at 4°C, then 4 hr at 37°C
Summary of the method: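 EpH4 cells grown 4–5 days on glass chamber slides to form tight junctions, in DMEM with 5% FBS and 10 mM Hepes. Exposed to 400 μM FITC-labelled D-form test peptide for 16 h at 4°C (final DMSO <0.5%). Then fixed (time 0) or moved to 37°C for 30 min, 2 h or 4 h. Fixed in 2% paraformaldehyde, permeabilised, BSA-blocked, immunostained for claudin-4 and active caspase-8, then imaged.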

[10] = system: EpH4 cells; assay: Live-cell binding/localization of FITC-labeled peptide at 4°C, EpH4; conditions: 400 μM, 1 hour at 4°C; for localization/binding of FITC-peptide at the plasma membrane: live imaging; for fluorescence intensity of FITC: washed in ice cold PBS, background subtracted, mean ± SEM, n=3 separate cultures, p=0.007
Summary of the method: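 EpH4 cells were incubated 1 h at 4°C with 400 μM FITC-labelled test compound. Washed in ice-cold PBS and imaged live, without fixation. FITC intensity was measured after background subtraction. Mean ± SEM, n=3 separate cultures.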

Substance: Ac-C-DFYNP-C-OH (disulfide) [peptide 2]
percentage of cells containing caspase-3 (apoptosis) ([1]; 16 hours, n=3-6): 9.22 ± 0.65%

Substance: Ac-C-DFYNP-C-amide (disulfide) [disulfide-bridged D-peptide]
percent apoptosis (caspase-3 positive cells) ([1]; n=3-6): 16.46 ± 0.51%
percentage of cells containing caspase-3 (apoptosis) ([1]; 16 hours, n=3-6, listed as D-peptide): 100%

Substance: Ac-C-DFYNP-C-amide (disulfide) [peptide 3]
percentage of cells containing caspase-3 (apoptosis) ([1]; 16 hours, n=3-6): 7.96 ± 0.75%
percentage of cells containing caspase-3 (apoptosis) ([1]; 16 hours, n=3-6, listed as L-peptide): about 7%

Substance: Ac-DFYNP-amide [linear D-peptide]
claudin-3 localization ([2]; linear D-peptide): mis-localization away from tight junctions
percent apoptosis (caspase-3 positive cells) ([1]; n=3-6): 12.27±0.72%
claudin-4 localization ([3]; linear D-peptide, co-stained with ZO-1): mis-localized

Substance: Ac-DGYNP-amide [D(G)YNP]
claudin-3 localization ([2]; 400 μM peptide): remained restricted to the tight junctions
percent apoptosis (caspase-3 positive cells) ([1]; n=3-6): 1.46±0.53%
percentage of cells containing caspase-3 (apoptosis) ([1]; 16 hours, n=3-6): 1.34±0.21%
claudin-4 localization ([3]; 400 μM peptide, anti-claudin-4): not affected

Substance: LYQY [reference compound]
claudin-4 localization ([3]; 350 μM peptide, anti-claudin-4): no effect

Substance: NH2-C-DFYNP-C-OH (disulfide) [peptide 1]
percentage of cells containing caspase-3 (apoptosis) ([1]; 16 hours, n=3-6): 7.17 ± 1.24%
TUNEL staining compared to control peptide treated cells ([4]; 350 μM, 8, 16 or 24 hours): significantly increased
time of peak TUNEL staining ([4]; 350 μM, tested at 8, 16 or 24 hours): ~16 h
claudin-4 localization ([3]; 400 μM peptide, anti-claudin-4): mis-localization
cells with activated caspase-8 compared to control [5]: significant number of cells
cells with activated caspase-3 compared to control ([6]; 16 hours of peptide, indicator added during the last hour): significant number of cells

caspase-8 activation, time course [9]: significant caspase-8 activation
Substance: {FITC}-DFYNP-NH2
percent apoptosis (caspase-3 activation) ([1]; 800 μM peptide, 16 hours, n=3-6): 10.58±0.83%
localization/binding of FITC-peptide at the plasma membrane [7]: does not, however, appear to bind to the plasma membranes
claudin-4 localization, time course ([3]; then 30 min at 37°C): significant amount of claudin-4 mis-localization
claudin-4 localization, time course ([3]; then 4 hr at 37°C): significant claudin-4 mis-localization
claudin-4 localization ([3]; 800 μM peptide): mis-localization of claudin-4 away from tight junctions
caspase-3 and/or -7 activation, live cells [8]: no caspase activation
caspase-3 and/or -7 activation, live cells ([6]; 400 μM, 1 hour at 4°C then 4 hours at 37°C): significantly increased
localization/binding of FITC-peptide at the plasma membrane [10]: localizes to the plasma membrane at the sites of cell junctions
fluorescence intensity of FITC [10]: 82.71±5.80

Substance: {FITC}-DGYNP-NH2 [FITC-D(G)YNP]
localization/binding of FITC-peptide at the plasma membrane [10]: binds poorly
fluorescence intensity of FITC [10]: 18.38±9.26
